Measured values as given in ChEMBL document CHEMBL3763106, “Glucose-derived spiro-isoxazolines are anti-hyperglycemic agents against type 2 diabetes through glycogen phosphorylase inhibition” (Eur J Med Chem, 2016).
The source made the active and inactive calls. The rule behind the calls is not given here.

Legend:
[1] = target: T1, Glycogen phosphorylase, muscle form (Oryctolagus cuniculus, UniProt P00489); assay: Inhibition of rabbit muscle glycogen phosphorylase b
T1 sequence (P00489 whole entry): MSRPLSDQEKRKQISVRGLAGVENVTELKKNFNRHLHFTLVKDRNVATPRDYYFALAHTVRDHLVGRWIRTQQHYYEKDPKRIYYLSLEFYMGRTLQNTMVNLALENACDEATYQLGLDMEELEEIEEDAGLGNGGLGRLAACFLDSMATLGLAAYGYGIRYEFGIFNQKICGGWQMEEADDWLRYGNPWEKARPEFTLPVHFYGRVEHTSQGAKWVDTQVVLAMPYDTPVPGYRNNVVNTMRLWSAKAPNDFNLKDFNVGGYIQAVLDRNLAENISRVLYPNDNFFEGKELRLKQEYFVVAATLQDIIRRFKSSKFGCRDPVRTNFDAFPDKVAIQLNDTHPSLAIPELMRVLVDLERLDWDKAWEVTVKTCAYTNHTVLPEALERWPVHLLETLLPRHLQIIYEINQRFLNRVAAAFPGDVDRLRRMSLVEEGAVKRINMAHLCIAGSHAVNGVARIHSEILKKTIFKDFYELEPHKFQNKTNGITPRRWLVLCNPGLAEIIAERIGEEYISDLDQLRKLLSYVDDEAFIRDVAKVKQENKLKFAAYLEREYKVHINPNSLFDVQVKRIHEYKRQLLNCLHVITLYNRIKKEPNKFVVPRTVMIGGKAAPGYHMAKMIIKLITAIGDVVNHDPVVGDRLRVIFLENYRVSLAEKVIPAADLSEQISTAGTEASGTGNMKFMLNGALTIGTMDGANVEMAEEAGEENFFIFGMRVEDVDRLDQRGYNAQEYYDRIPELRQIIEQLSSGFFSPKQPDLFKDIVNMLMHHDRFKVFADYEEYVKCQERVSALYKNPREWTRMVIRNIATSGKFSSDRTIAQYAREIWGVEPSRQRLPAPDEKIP

[2] = target: T2, Glycogen phosphorylase, liver form (Rattus norvegicus, UniProt P09811); assay: Inhibition of glycogen phosphorylase in Wistar rat hepatocytes assessed as decrease in glucagon stimulated glucose release after 3 hrs by glucose oxidase method; assay type: cell-based, Hepatocyte
T2 sequence (P09811 whole entry): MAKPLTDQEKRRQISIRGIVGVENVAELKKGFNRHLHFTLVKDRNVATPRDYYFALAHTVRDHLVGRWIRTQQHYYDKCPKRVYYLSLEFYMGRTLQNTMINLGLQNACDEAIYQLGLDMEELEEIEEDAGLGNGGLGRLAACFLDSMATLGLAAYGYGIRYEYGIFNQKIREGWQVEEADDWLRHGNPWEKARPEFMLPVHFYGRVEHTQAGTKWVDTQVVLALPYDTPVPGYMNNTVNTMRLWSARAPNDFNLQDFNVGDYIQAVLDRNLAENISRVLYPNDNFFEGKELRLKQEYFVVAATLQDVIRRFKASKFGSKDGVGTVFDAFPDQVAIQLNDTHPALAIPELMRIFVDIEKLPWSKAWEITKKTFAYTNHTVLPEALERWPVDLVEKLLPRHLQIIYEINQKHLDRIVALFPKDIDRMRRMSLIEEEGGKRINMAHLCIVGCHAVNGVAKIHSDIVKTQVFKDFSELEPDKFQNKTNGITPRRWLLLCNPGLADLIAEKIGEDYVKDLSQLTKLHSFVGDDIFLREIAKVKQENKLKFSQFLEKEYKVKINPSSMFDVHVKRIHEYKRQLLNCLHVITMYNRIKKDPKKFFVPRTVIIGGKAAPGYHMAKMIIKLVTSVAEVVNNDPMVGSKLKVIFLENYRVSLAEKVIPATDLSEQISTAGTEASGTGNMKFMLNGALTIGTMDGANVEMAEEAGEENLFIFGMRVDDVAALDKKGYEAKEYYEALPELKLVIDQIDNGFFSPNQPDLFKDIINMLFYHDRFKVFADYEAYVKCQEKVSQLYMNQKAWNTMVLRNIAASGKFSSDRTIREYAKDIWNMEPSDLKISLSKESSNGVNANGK
Procedure, shortened: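 Hepatocytes from male Wistar rats (160-220 g) isolated by two-step perfusion, viability >75%. Seeded at 830,000 cells/well, then cultured 24 h with 100 nM dexamethasone. Incubated 3 h in Hepes-bicarbonate buffer pH 7.4 with 0.1% BSA, 100 nM glucagon and inhibitor at several concentrations. Supernatant glucose measured by glucose oxidase (A492). IC50 taken from % of glucagon-stimulated value, mean of three independent experiments.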

[3] = target: T3, Glycogen phosphorylase, liver form (Homo sapiens, UniProt P06737); assay: Inhibition of glycogen phosphorylase in human hepatocytes assessed as decrease in glucagon stimulated glucose release after 3 hrs by glucose oxidase method; assay type: cell-based, Hepatocyte
T3 sequence (P06737 whole entry): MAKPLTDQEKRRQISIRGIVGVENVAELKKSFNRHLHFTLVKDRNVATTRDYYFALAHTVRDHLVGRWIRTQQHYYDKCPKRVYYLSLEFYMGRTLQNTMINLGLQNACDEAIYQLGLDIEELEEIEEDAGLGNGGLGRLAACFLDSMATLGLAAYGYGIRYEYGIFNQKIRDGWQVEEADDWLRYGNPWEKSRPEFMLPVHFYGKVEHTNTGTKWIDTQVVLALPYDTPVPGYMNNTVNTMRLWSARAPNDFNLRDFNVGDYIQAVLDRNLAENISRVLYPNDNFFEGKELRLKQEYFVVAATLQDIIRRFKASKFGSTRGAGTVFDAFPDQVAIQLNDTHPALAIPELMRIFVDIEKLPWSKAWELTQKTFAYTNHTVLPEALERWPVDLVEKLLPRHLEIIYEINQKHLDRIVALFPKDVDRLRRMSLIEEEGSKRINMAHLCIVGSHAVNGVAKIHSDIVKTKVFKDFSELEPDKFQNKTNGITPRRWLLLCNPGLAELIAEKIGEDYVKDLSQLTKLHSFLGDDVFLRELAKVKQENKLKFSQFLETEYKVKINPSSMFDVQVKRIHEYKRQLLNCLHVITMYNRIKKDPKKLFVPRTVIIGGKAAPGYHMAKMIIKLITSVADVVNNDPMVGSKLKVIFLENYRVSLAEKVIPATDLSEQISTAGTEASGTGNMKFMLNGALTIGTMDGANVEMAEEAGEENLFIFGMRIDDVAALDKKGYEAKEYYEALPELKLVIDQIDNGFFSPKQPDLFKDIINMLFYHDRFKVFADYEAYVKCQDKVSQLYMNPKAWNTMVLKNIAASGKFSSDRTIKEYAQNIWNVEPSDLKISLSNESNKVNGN
Procedure, shortened: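 Human hepatocytes isolated by two-step perfusion of surgical liver pieces and seeded at 1×10⁶/well. Glycogen-loaded for 20 h in medium containing insulin, dexamethasone and 4.5 g/L glucose. Then 3 h in glucose-free DMEM with 100 nM glucagon and inhibitor at several concentrations. Supernatant glucose measured by glucose oxidase (A492). IC50 from % of glucagon-stimulated value, triplicates across 3-5 cultures.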

[4] = target: T3, Glycogen phosphorylase, liver form; assay: Inhibition of glycogen phosphorylase in human hepatocytes assessed as glucagon stimulated glycogen content after 3 hrs by colorimetric GOD method; assay type: cell-based, Hepatocyte
Procedure, shortened: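 Human hepatocytes, glycogen-loaded 20 h, then 3 h in glucose-free DMEM with 100 nM glucagon and inhibitor. Washed cells digested with amyloglucosidase (0.75 UI/mL, acetate pH 4.8) for 2 h at 40 °C. Released glucose quantified by glucose oxidase. IC50 from % of glucagon-stimulated glycogen, triplicates across 3-5 cultures.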

[5] = target: T1, Glycogen phosphorylase, muscle form; assay: Competitive inhibition of rabbit muscle glycogen phosphorylase b by Lineweaver-Burk plot analysis in presence of glucose 1-phosphate
Rattus norvegicus [6] = assay: Anti-hyperglycemic activity in Zucker fa/fa rat model assessed as decrease in liver glucose production at 7.5 mg/kg, po administered as single dose for 20 mins followed by glucagon challenge measured for 45 mins by glucose oxidase method; assay type: functional; set-up: scale not given: the % may be the effect or the level left
Procedure, shortened: (§1)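 Acute glucagon challenge in male Zucker fa/fa rats, 10-13 weeks old, 3 treated and 3 vehicle per experiment. Single oral dose (7.5-90 mg/kg range; vehicle 4-5 mL/kg po) given 65 min before the final blood glucose reading. Glucagon 200 µg/kg SC. Tail-vein plasma taken at 0, 10, 20 and 45 min, glucose by glucose oxidase. Hepatic glucose production read as 45-min AUC.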

Rattus norvegicus [7] = assay: Anti-hyperglycemic activity in Zucker fa/fa rat model assessed as decrease in liver glucose production at 15 mg/kg, po administered as single dose for 20 mins followed by glucagon challenge measured for 45 mins by glucose oxidase method; assay type: functional; set-up: scale not given: the % may be the effect or the level left; procedure, shortened: as §1
Rattus norvegicus [8] = assay: Anti-hyperglycemic activity in Zucker fa/fa rat model assessed as decrease in liver glucose production at 30 mg/kg, po administered as single dose for 20 mins followed by glucagon challenge measured for 45 mins by glucose oxidase method; assay type: functional; set-up: scale not given: the % may be the effect or the level left; procedure, shortened: as §1
Rattus norvegicus [9] = assay: Anti-hyperglycemic activity in Zucker fa/fa rat model assessed as decrease in liver glucose production at 60 mg/kg, po administered as single dose for 20 mins followed by glucagon challenge measured for 45 mins by glucose oxidase method; assay type: functional; set-up: scale not given: the % may be the effect or the level left; procedure, shortened: as §1
Rattus norvegicus [10] = assay: Anti-hyperglycemic activity in Zucker fa/fa rat model assessed as decrease in hepatic glucose production at 30 mg/kg, po administered for 4 days followed by glucagon challenge for 2 days measured for 45 mins; assay type: functional; set-up: scale not given: the % may be the effect or the level left
Procedure, shortened: (§2)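 Male Zucker fa/fa rats, 10-13 weeks old, after 5 days of stabilization; 3 dosed and 3 vehicle controls. Daily oral dosing at 30 mg/kg for 4 days, then glucagon challenge (200 µg/kg, scapular SC). Tail-vein blood taken at 0, 10, 20 and 45 min. Plasma glucose by glucose oxidase, insulin by radioimmunoassay, each expressed as delta from basal. Glucose output given as 45-min AUC.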

Rattus norvegicus [11] = assay: Anti-hyperglycemic activity in glucagon challenged Zucker fa/fa rat model assessed as decrease in insulinemia at 30 mg/kg, po administered for 6 days measured for 60 mins post last dose by OGTT relative to control; assay type: functional, organism-based
Procedure, shortened: (§3)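 Zucker fa/fa rats received 30 mg/kg po daily for 6 days, with a glucagon challenge after day 4. They were then fasted overnight and given an OGTT (glucose 3 g/kg). Tail-vein plasma glucose measured by glucose oxidase and insulin by radioimmunoassay, each expressed as delta from basal per rat.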

Rattus norvegicus [12] = assay: Anti-hyperglycemic activity in glucagon challenged Zucker fa/fa rat model assessed as decrease in glycaemia at 30 mg/kg, po administered for 6 days measured for 60 mins post last dose by OGTT relative to control; assay type: functional, organism-based; procedure, shortened: as §3
Rattus norvegicus [13] = assay: Anti-hyperglycemic activity in po dosed Zucker fa/fa rat model assessed as decrease in liver glucose production administered 20 mins followed by glucagon challenge measured for 45 mins by glucose oxidase method; assay type: functional, organism-based; procedure, shortened: as §1
Rattus norvegicus [14] = assay: Anti-hyperglycemic activity in Zucker fa/fa rat model assessed as decrease in insulin output at 30 mg/kg, po administered for 4 days followed by glucagon challenge for 2 days measured for 45 mins; assay type: functional, organism-based; procedure, shortened: as §2

## OC[C@H]1O[C@@]2(CC(c3nc4ccccc4s3)=NO2)[C@H](O)[C@@H](O)[C@@H]1O
[1]
  IC50: 6.1 µM

## CSc1ccc(C2=NO[C@@]3(C2)O[C@H](CO)[C@@H](O)[C@H](O)[C@H]3O)cc1
[1]
  IC50: 5.6 µM
[2]
  IC50: > 100 µM
[3]
  IC50: > 100 µM
[4]
  IC50: > 100 µM

## CC(=O)OC[C@H]1O[C@@]2(CC(c3ccc4ccccc4c3)=NO2)[C@H](OC(C)=O)[C@@H](OC(C)=O)[C@@H]1OC(C)=O
[2]
  IC50: 13.6 µM
[3]
  IC50: 2.5 µM
[4]
  IC50: 2.38 µM

## O=C1CNC(=O)[C@@]2(N1)O[C@H](CO)[C@@H](O)[C@H](O)[C@H]2O
[5]
  Ki: 59.7 µM

## OC[C@H]1O[C@@]2(CC(c3cc4ccccc4c4ccccc34)=NO2)[C@H](O)[C@@H](O)[C@@H]1O
[1]
  IC50: 80.5 µM
[2]
  IC50: > 100 µM
[3]
  IC50: > 100 µM
[4]
  IC50: > 100 µM

## OC[C@H]1O[C@@]2(CC(c3ccc4cc(O)ccc4c3)=NO2)[C@H](O)[C@@H](O)[C@@H]1O
[1]
  IC50: 1.54 µM
[2]
  IC50: 30.1 µM
[3]
  IC50: 22.2 µM
[4]
  IC50: 13.8 µM

## OC[C@H]1O[C@@]2(CC(c3ccc4c(c3)OCCO4)=NO2)[C@H](O)[C@@H](O)[C@@H]1O
[1]
  IC50: 13.3 µM
[2]
  IC50: > 100 µM
[3]
  IC50: > 100 µM
[4]
  IC50: > 100 µM

## COc1cc(OC)cc(C2=NO[C@@]3(C2)O[C@H](CO)[C@@H](O)[C@H](O)[C@H]3O)c1
[1]
  IC50: 325 µM
[2]
  IC50: > 100 µM
[3]
  IC50: > 100 µM
[4]
  IC50: > 100 µM

## OC[C@H]1O[C@@]2(CC(c3cc4ccccc4[nH]3)=NO2)[C@H](O)[C@@H](O)[C@@H]1O
[1]
  IC50: 280 µM

## COc1ccc2cc(C3=NO[C@@]4(C3)O[C@H](CO)[C@@H](O)[C@H](O)[C@H]4O)ccc2c1
[1]
  IC50: 27.7 µM

## OC[C@H]1O[C@@]2(CC(c3cc4ccccc4s3)=NO2)[C@H](O)[C@@H](O)[C@@H]1O
[1]
  IC50: 10 µM

## OC[C@H]1O[C@@]2(CC(c3cc4ccccc4o3)=NO2)[C@H](O)[C@@H](O)[C@@H]1O
[1]
  IC50: 25 µM

## OC[C@H]1O[C@@]2(CC(c3ccc4ccccc4c3)=NO2)[C@H](O)[C@@H](O)[C@@H]1O
[2]
  IC50: 36 µM
[3]
  IC50: 20 µM
[4]
  IC50: 14.2 µM
Rattus norvegicus [6]
  Activity: 3%
Rattus norvegicus [7]
  Activity: 18%
Rattus norvegicus [8]
  Activity: 30%
Rattus norvegicus [9]
  Activity: 33%
Rattus norvegicus [10]
  Activity: 19%
Rattus norvegicus [11]
  Activity: Active
Rattus norvegicus [12]
  Activity: inactive
Rattus norvegicus [13]
  Activity: Dose-dependent effect
Rattus norvegicus [14]
  Activity: Active

## OC[C@H]1O[C@@]2(CC(c3c[nH]c4ccccc34)=NO2)[C@H](O)[C@@H](O)[C@@H]1O
[1]
  IC50: 800 µM

## OC[C@H]1O[C@@]2(CC(c3ccc4c(c3)OCO4)=NO2)[C@H](O)[C@@H](O)[C@@H]1O
[1]
  IC50: 81.3 µM
[2]
  IC50: > 100 µM
[3]
  IC50: > 100 µM
[4]
  IC50: > 100 µM
